# Assay results: ChEMBL document CHEMBL1240314, “Small-molecule inhibitor of p53 binding to mitochondria protects mice from gamma radiation” (2006)
# Active and inactive are the calls of the source. The rule behind the calls is not given here.
# Experiments:
# [1] = target: Cellular tumor antigen p53 (Homo sapiens) (UniProt P04637); assay: Binding affinity to p53 transfected in human Saos-2 cells harboring pLV-53 assessed as cytosolic p53 concentration at 10 uM after 48 hrs; format: cell-based
# [2] = target: Cellular tumor antigen p53 (Homo sapiens) (UniProt P04637); assay: Inhibition of p53-mediated transactivation of promoter bax in human H1299 cells at 10 uM after 48 hrs by luciferase reporter assay; format: cell-based
# Fibroblast = assay: Antiapoptotic activity against TNF-alpha induced apoptosis in mouse fibroblast assessed as cell survival at 0.1 uM to 10 uM by methylene blue assay in presence of 0.5 ug/ml cycloheximidine after 24 hrs; format: functional, cell-based
# [3] = target: Cellular tumor antigen p53 (Homo sapiens) (UniProt P04637); assay: Inhibition of p53-dependent transactivation of p21 in gamma-stimulated human ConA cells; format: cell-based
# Method in brief: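 ConA cells given 10 µM test agent and 10 Gy gamma irradiation. Protein extracts taken 6 h post-irradiation and p21 detected by immunoblotting.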
# [4] = target: Cellular tumor antigen p53 (Mus musculus) (UniProt P02340); assay: Inhibition of p53-mediated transactivation of p21 in gamma-stimulated mouse ConA cells at 10 uM after 6 hrs
# Target sequence in this assay (P02340 whole entry, looked up): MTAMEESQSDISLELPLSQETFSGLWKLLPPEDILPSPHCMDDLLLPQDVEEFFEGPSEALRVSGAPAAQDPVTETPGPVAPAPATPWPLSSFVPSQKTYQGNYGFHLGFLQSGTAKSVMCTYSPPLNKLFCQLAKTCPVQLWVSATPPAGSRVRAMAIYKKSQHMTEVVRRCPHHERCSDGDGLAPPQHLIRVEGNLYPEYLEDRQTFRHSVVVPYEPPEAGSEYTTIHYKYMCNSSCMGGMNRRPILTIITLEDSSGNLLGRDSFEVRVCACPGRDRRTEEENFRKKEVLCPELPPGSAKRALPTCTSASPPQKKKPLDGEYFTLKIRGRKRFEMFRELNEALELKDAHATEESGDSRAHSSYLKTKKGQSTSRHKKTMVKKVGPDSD
# HT-1080 = assay: Antiapoptotic activity against Bax gene-induced apoptosis in human HT1080 cells transfected with pTZV3-CMV-Bax at 10 uM after 24 hrs; format: functional, cell-based
# [5] = target: Cellular tumor antigen p53 (Homo sapiens) (UniProt P04637); assay: Inhibition of p53-mediated transactivation of p21 in gamma-stimulated human BJ cells at 10 uM after 6 hrs; format: cell-based
# [6] = target: Cellular tumor antigen p53 (Homo sapiens) (UniProt P04637); assay: Binding affinity to p53 transfected in human […] cells assessed as reduction in p53 bound-Bcl-2 at 15 uM after 48 hrs; format: cell-based; settings: HEK293
# Method in brief: (§1)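 293T cells cotransfected with Flag-tagged wild-type Bcl-xL or Bcl-2 plus wild-type p53 plasmid; compound 15 mM (so in the source) applied 24 h after transfection; lysates (1 mg protein) immunoprecipitated with anti-Flag M2 gel, bound p53 detected with HRP-conjugated DO-1.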
# [7] = target: Cellular tumor antigen p53 (Homo sapiens) (UniProt P04637); assay: Inhibition of p53-mediated apoptosis in human Saos-2 cells harboring p53 expressing lentiviral vector assessed as cell survival at 10 uM after 48 hrs by methylene blue assay; format: cell-based
# Method in brief: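 Saos-2 cells infected with p53-expressing lentivirus; 10 µM test agent added 5 h after infection. Survival assessed 48 h after infection by methylene blue (0.5%) staining of attached cells and optical density read-out. Means ± s.d., n = 3.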
# Thymocyte = assay: Antiapoptotic activity against dexamethasone-induced apoptosis in mouse thymocyte at 10 uM; format: functional, cell-based
# Method in brief: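 Primary thymocytes from 4-week-old p53-null C57Bl/6 mice, short-term culture; dexamethasone 0.5 mM, 24 h, with compound at 10 mM as printed; viability by trypan blue (0.1%) or annexin/PI FACScan; means ± s.d., n = 3.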
# Homo sapiens = species on record: Homo sapiens; assay: Induction of p21 mRNA expression in human SK-MEL-29 cells; format: functional, cell-based
# Method in brief: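 Wild-type and p53-deficient cell pairs stimulated with 5-FU ([…] as printed) or gamma irradiation (10 or 15 Gy); p21 mRNA quantified by real-time PCR; means ± s.d., n = 3.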
# [8] = target: Cellular tumor antigen p53 (Homo sapiens) (UniProt P04637); assay: Binding affinity to p53 assessed as reduction in mitochondrial-bound p53 level at 10 uM
# Method in brief: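 Cell-free reconstitution: freshly isolated HeLa or Saos-2 mitochondria (40 mg as printed) incubated 1 h at 37 °C with purified baculoviral human wild-type p53 (60 ng) plus compound in MS buffer with CaCl2; mitochondria pelleted, washed three times, p53 cosedimentation by western blot, mt-Hsp75 loading control.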
# [9] = target: Cellular tumor antigen p53 (Homo sapiens) (UniProt P04637); assay: Binding affinity to p53 transfected in human […] cells assessed as reduction in p53 bound-Bcl-xL at 15 uM after 48 hrs; format: cell-based; settings: HEK293; method in brief: as §1
# HEK-293T = assay: Antiapoptotic activity against Bax gene-induced apoptosis in human 293T cells transfected with pTZV3-CMV-Bax at 10 uM after 24 hrs; format: functional, cell-based
# Method in brief: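 Bax delivered by transient transfection of 293T and HT1080 cells with CMV-Bax construct (Lipofectamine Plus); compound at 10 mM as printed; apoptosis scored 24 h after transfection by annexin/PI staining on FACScan.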
# U2OS [10] = assay: Induction of Puma gene expression in doxorubicin-induced human U2OS cells; format: functional, cell-based
# Method in brief: (§2)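 Northern blot: 10 mg RNA (so in the source) isolated 18 h after UV (8.5 J m–2) or doxorubicin (125 mg ml–1 as printed) from MCF7 or U2OS cells and p53-knockdown (lentiviral shRNA) counterparts; hybridized with 32P-labeled full-length cDNA probes for Bax, Noxa, Puma; 18S rRNA loading control.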
# [11] = target: Cellular tumor antigen p53 (Homo sapiens) (UniProt P04637); assay: Inhibition of p53-dependent transcription of bax in UV-stimulated human […] cells; format: cell-based
# Method in brief: (§3)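 Northern analysis of MCF7 cells, p53 wild-type and shRNA p53-knockdown. Induction by UV 8.5 J m–2 or Dox […]. RNA isolated 18 h after treatment; 10 µg hybridised with 32P-labelled full-length cDNA probes for Bax, Noxa or Puma. 18S rRNA used as loading control.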
# [12] = target: Cellular tumor antigen p53 (Homo sapiens) (UniProt P04637); assay: Inhibition of p53 in human ConA cells assessed as effect on cell cycle distribution at 10 uM after 24 hrs; format: cell-based
# Method in brief: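 ConA cells given 10 µM test agent, with or without 10 Gy gamma irradiation. Cell-cycle distribution measured 24 h later.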
# [13] = Antiapoptotic activity against fas-induced apoptosis in mouse fibroblast assessed as cell survival at 0.1 uM to 10 uM by methylene blue assay in presence of 1 ug/ml cycloheximidine after 24 hrs; format: functional, cell-based
# U2OS [14] = assay: Induction of Bax gene expression in human U2OS cells; format: functional, cell-based; method in brief: as §2
# [15] = target: Cellular tumor antigen p53 (Mus musculus) (UniProt P02340); assay: Inhibition of p53-dependent transcription of puma in mouse thymocyte
# Target sequence in this assay (P02340 whole entry): as the sequence (P02340 whole entry, looked up) above
# [16] = target: Cellular tumor antigen p53 (Homo sapiens) (UniProt P04637); assay: Inhibition of p53-dependent transcription of bax in doxorubicin-induced human U2OS cells; format: cell-based
# Method in brief: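 Northern analysis of U2OS cells, p53 wild-type and shRNA p53-knockdown. Induction by UV 8.5 J m–2 or Dox […]. RNA isolated 18 h after treatment; 10 µg hybridised with 32P-labelled full-length cDNA probes for Bax, Noxa or Puma. 18S rRNA used as loading control.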
# Mus musculus = assay: Protection against 8 Gy gamma radiation-induced death in mouse assessed as increase in survival at 40 mg/kg, ip; format: functional; settings: route intraperitoneal
# Method in brief: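 Male C57Bl/6J mice, 8–10 weeks old, given a single 40 mg kg–1 intraperitoneal dose 30 min before total-body gamma irradiation (137Cs, 4 Gy min–1) at 8 or 9 Gy. Survival followed. Ten mice per subgroup; three independent repeats.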
# [17] = target: Cellular tumor antigen p53 (Homo sapiens) (UniProt P04637); assay: Effect on UV-induced activation of p53 in human ConA cells assessed as beta-galactosidase activity by X-gal staining; format: cell-based
# Method in brief: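 ConA cells carrying a lacZ reporter under a p53-responsive promoter; UV 35 J m–2; β-galactosidase visualized by X-gal staining 24 h after treatment.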
# U2OS [18] = assay: Induction of Noxa gene expression in human U2OS cells; format: functional, cell-based; method in brief: as §2
# [19] = target: Cellular tumor antigen p53 (Homo sapiens) (UniProt P04637); assay: Inhibition of p53-dependent transcription of puma in human MCF7 cells; format: cell-based; method in brief: as §3
# [20] = target: Cellular tumor antigen p53 (Homo sapiens) (UniProt P04637); assay: Inhibition of p53-dependent transcription of noxa in UV-induced human MCF7 cells; format: cell-based; method in brief: as §3
# [21] = target: Cellular tumor antigen p53 (Homo sapiens) (UniProt P04637); assay: Inhibition of p53-dependent transcription of puma in UV-induced human MCF7 cells; format: cell-based; method in brief: as §3
# Cellular tumor antigen p53 (Homo sapiens), sequence (P04637 whole entry, looked up): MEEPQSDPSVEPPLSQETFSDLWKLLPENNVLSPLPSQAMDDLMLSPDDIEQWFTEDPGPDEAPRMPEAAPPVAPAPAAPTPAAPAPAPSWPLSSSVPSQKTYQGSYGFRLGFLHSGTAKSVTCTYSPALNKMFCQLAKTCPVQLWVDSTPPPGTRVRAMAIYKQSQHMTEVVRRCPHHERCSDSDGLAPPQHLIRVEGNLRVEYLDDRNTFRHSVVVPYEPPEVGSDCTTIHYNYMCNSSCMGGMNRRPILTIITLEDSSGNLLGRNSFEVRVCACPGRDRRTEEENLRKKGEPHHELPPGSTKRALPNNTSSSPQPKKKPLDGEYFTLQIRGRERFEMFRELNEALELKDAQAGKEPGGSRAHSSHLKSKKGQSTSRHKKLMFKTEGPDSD
structure (smiles),measurement,setting,value
NS(=O)(=O)C#Cc1ccccc1,Activity,[1],inactive
same,inhibition,[2],inactive
same,Activity,Fibroblast,inactive
same,inhibition,[3],inactive
same,inhibition,[4],inactive
same,Activity,HT-1080,inactive
same,inhibition,[5],inactive
same,Activity,[6],Active
same,inhibition,[7],Active
same,Activity,Thymocyte,inactive
same,Activity,Homo sapiens,inactive
same,Activity,[8],Active
same,Activity,[9],Active
same,Activity,HEK-293T,inactive
same,Activity,U2OS [10],inactive
same,inhibition,[11],inactive
same,inhibition,[12],inactive
same,Activity,[13],inactive
same,Activity,U2OS [14],inactive
same,inhibition,[15],inactive
same,inhibition,[16],inactive
same,Activity,Mus musculus,70%
same,Activity,[17],inactive
same,Activity,U2OS [18],inactive
same,inhibition,[19],inactive
same,inhibition,[20],inactive
same,inhibition,[21],inactive
